This sample holds only a part of the variants without activity.
B1: tRNA (parent)
chain: GUUCCGUUGGCGUAAUGGUAACGCGUCUCCCUCCUAAGGAGAAGACUGCGGGUUCGAGUCCCGUACGGAACG

Variants of: B1
Experiment: yeast fitness relative to wild type (ratio to wild type); higher = fitter; tRNA-Arg(CCU), competitive growth, 37 C, YPD
Outline: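 The tRNA-Arg(CCU) gene variants were made by chemical synthesis with a 3% per-site mutation rate at 69 sites and inserted at the native genomic locus of Saccharomyces cerevisiae. After pooling, the strains were competed in YPD at 37°C for 24 hours in six parallel replicates. Gene amplicons from the start population and each end population were read by 100-nucleotide paired-end sequencing, and Darwinian fitness relative to wild type was taken from genotype frequency changes. Genotypes needed ≥ 100 starting reads, and estimates < 0.5 were set to 0.5.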

Going from GUUCCGUUGGCGUAAGGGUAACGCGUCUCCCUCCUAAGGAGAAGACUGCGGGUUCGAGUCCAGUACGGAACG to GUUCCGUUGGCGUAAGGGUAACGCGUCUCCCUCCUAAGGAGAAGACUGCGGGUUCGAGUCCCGUAUGGAACG, the yeast fitness rises from 0.643 to 0.875.

Going from GUUCCGUUGGCGUAAGGGUAACGCGUCUCCCUCCUAAGGAGAAGACUGCGGGUUCGAGUCCCGUAUGGCACG to GUUCCGUUGGCGUAAGGGUAACGCGUCUCCCUCCUAACGAGAAGACUGCGGGUUCGAGUCCCGUACGGAACG, the yeast fitness falls from 0.728 to 0.653.

Going from GUUCCGUUGGCGUAAGGGUAACGCGUCUCCCUCCUAAGCAGAAGACUGCGGGUUCCAGUCCCGUACGGAACG to GUUCCGUUGGCGUAAGGGUAACGCGUCUCCCUCCUAAGGAAAAGACUGCGGGUUCGAGUCCCGUACGGUACG, the yeast fitness rises from no more than 0.5 to 0.527.

Compared with GUUCCGUUGGCGUAAGGGUAACGCGUCUCCCUCCUAAGGACAAGUCUGCGAGUUCGAGUCUCGUACGGACCG, GUUCCGUUGGCGUAAGGGUAACGCGUCUCCCUCCUAAGGAGAAGACUGCGGGUUCGAGUCCCGUACGCGACG is lower in yeast fitness: 0.639 for the first, 0.556 for the second.

Going from GUUCCGUUGGCGUAAGGGAAACCCGUCUCCCUCCUAAGGAGAAGACUGUGGGUUCGAGUCCCGUACGGAACG to GUUCCGUUGGCGUAAGGGUAACGCGACUCCCUCUUAAGGAGAAGACUGCAGGUUCGAGUCCCGUACGGUACG, the yeast fitness rises from no more than 0.5 to 0.551.

Compared with GUUCCGUUGGCGUAAGGGUAACGCGGCUCCCUCCUGAGGAGAAGACUGCGGGUUCGAGUCCCGUACGCAACG, GUUCCGUUGGCGUAAGGGUAACGCGUCCCCCUCCUAAGGAGAAGACUGCGGGUUCGAGUCCCGUACGGAACG is higher in yeast fitness: 0.629 for the first, 0.862 for the second.

GUUCCGUUGGCGUAAGGGUAACGCGUCGCCCUCUUAAGGAGAAGACUGUGGGUUCGAGUCCCCUACGGAACG and GUUCCGUUGGCGUAAGGGUAACGCGUCUCCCUCCUAAGGAGAAGACUGCGGGCUCGAGUCGCGUACGGAACG cannot be ordered by yeast fitness: no more than 0.5 for the first, no more than 0.5 for the second.

Going from GUUCCGUUGGCGUAAGGGUAACGCGUCUCCCUCCUAAGGAGAAGACUGCGGGUUCGAGGCCCGUACGGAACG to GUUCCGUUGGCGUAAUAGUAACGCGUCUCCCUCCUAAGGAGAAGACUGCGGGUUCGAGUCCCGUACGGAACG, the yeast fitness rises from 0.78 to 0.835.

Compared with GUUCCGUUGGCGUAAUAGUGACGCGUGUCCCUCCUCAGGAGAAGACUGCGGGUUCGAGUCCCGUACGGAACG, GUUCCGUUGGCGUAAUAGUGACGCGUGUCCCUCCUCAGGAGAAGACUGCGGGUUCGAGUCCCGUUCGGAACG is lower in yeast fitness: 0.609 for the first, no more than 0.5 for the second.

GUUCCGUUGGCGUAAUAGUGACGCGUCUUCCUUCUAAGGAGAAGACUGCGGGUUCGAGUGCCGUACGGAACG and GUUCCGUUGGCGUAAUAGUACCGCGUCUCCCUCCUAAGGAGCAGACUGCGGGUUCGAGUCCCGUACGGAACG cannot be ordered by yeast fitness: no more than 0.5 for the first, no more than 0.5 for the second.

First: GUUCCGUUGGCGUAAUAGUAGCGCGUCGCCCUCCUAAGGAGAAGACUGCGGGUUCGAGUCCCGUACGGAACG
Second: GUUCCGUUGGCGUAAUAGUAGCGCGUCGCCCUCCUAAGGAGAAGACUGCGGGUUCGAGUCCGGUACGGAACG
The yeast fitness of the first is higher: 0.608 for the first, no more than 0.5 for the second.

Going from GUUCCGUUGGCGUAAUAGUAACGCGUCUCCCUCCUACGGAGAAGACUGCGGGUUCGAGUCCCGUACGGAACG to GUUCCGUUGGCGUAAUAGUAACGCGUCUCCCUCCUACGGAGAAGACUGCGGGUUUGAGUCCCGUACGGAACG, the yeast fitness falls from 0.681 to 0.56.

Compared with GUUCCGUUGGCGUAAUAGUAACGCGUCUCCCUCCUAAGGAGGAGACUGCGGGUUCGAGUCCCGUACGGAACG, GUUCCGUUGGCGUAAUAGUAACGCGUCUCCCUCCUAAGGAGAAGACUGCGGGUUCGGGUCCCGUACGGAACG is higher in yeast fitness: 0.732 for the first, 0.906 for the second.

Compared with GUUCCGUUGGCGUAAUAGUAACGCGUCUCCCUCCUAAGGAGAAGACUGCGGGUUCGAGUCCCGUACGGCACG, GUUCCGUUGGCGUAAUAGUAACGCGUCUCCCUCCUAAGGAGAAGACUGCGGGUUCGAGUCCCGUACGGGACG is higher in yeast fitness: 0.721 for the first, 0.813 for the second.

Going from GUUCCGUUGGCGUAAUAGUAACGCGUCUCCCUCCUAAGGAGAAGACUGCGGGUUCGAGUCCCGUACGGACCG to GUUCCGUUGGCGUAAUAGUAACGCGUCUCCCUCCUAAGGAGAAGACUGCGGGUUCGAGUCCCGUACGGAGCG, the yeast fitness rises from 0.842 to 0.866.

Going from GUUCCGUUGGCGUAAUAGUAAAGCGUCUCCCUCCUAAGGAGAAGCUUGCGGGUUCGAGUCCCGUACGGAACG to GUUCCGUUGGCGUAAUAGUAAAGCGUCUCCCUCCUAAGGAGAAGCUUGUGGGUUCGAGUCCCGUACGGAACG, the yeast fitness falls from 0.578 to no more than 0.5.

Compared with GUUCCGUUGGCGUAAUAGUAAGGCGUAUCCCUCCUAAGGAGAAGACUGCGGGUUCGAGUCCCGUACGGAACG, GUUCCGUUGGCGUAAUAGUAAGGCGUAUCCCUCCUAAGGAGAAGACUGCGGGUUCGAGUCCCAUACGGAACG is lower in yeast fitness: 0.579 for the first, 0.538 for the second.

GUUCCGUUGGCGUAAUAGUAAGGCGUCUUCCUCCUAAGGAGAAGACUGCGCGUUGGAGUCCCGUACGGAACG and GUUCCGUUGGCGUAAUAGUAAGGCGUCUCCCUUCUAAGGAGAAGACUGCGGGUUCGAGUCCAGUACGGAACG cannot be ordered by yeast fitness: no more than 0.5 for the first, no more than 0.5 for the second.

Going from GUUCCGUUGGCGUAAUAGUAAGGCGUCACCGUCCUAAGGAGAAGACUGCGGGUUAGAGUCCCGUACGCAACG to GUUCCGUUGGCGUAAUAGUAAUGCGUCUCCCUCCUAAGGAGAAGACUGCGGGUUCGAGUCCCGUACGGAACG, the yeast fitness rises from no more than 0.5 to 0.737.

GUUCCGUUGGCGUAAUAGUAAUGCGUAUCGCUCCUAAGGAGAAGACUGCGGGUUCGAGUCCCGUACGGAACG and GUUCCGUUGGCGUAAUAGUAAUGCGUCUCCCUCCUAAGGAGAAGAUUGCGGGUUCGAGUCCCGUAUGGACCG cannot be ordered by yeast fitness: no more than 0.5 for the first, no more than 0.5 for the second.

GUUCCGUUGGCGUAAUAGUAACGGGUGUCCCUCCUAAGGAGAAGACUGCGGGUUCGAGUCCUGUACAGAACG and GUUCCGUUGGCGUAAUAGUAACGGGUCUCCCUUCUAUGGAGAAGACUGCGGGUUCGAGUCCCGUACGGAACG cannot be ordered by yeast fitness: no more than 0.5 for the first, no more than 0.5 for the second.

Compared with GUUCCGUUGGCGUAAUAGUAACGUGUCUCCCUCCUAAGGAGAAGACUGCGGGUUCGAGUCCCGUACGGAACG, GUUCCGUUGGCGUAAUAGUAACGUGUCUCCGUCCUAAGGAGAAGACUGCGGGUUCGAGUCCCGUUCGGAACG is lower in yeast fitness: 0.778 for the first, no more than 0.5 for the second.

GUUCCGUUGGCGUAAUAGUAACGUGUCUCCCUCAUAAGGGGAAGACUGCGGGUUCGAGUCUCGUACGGUACG and GUUCCGUUGGCGUAAUAGUAACGCGUCUGCCUCCUAAGGAGAAGGCUGCGGGUUCGAGUCUCGUACGGAACG cannot be ordered by yeast fitness: no more than 0.5 for the first, no more than 0.5 for the second.

First: GUUCCGUUGGCGUAAUAGUAACGCGUCUUCCUCAUAAGGAGAAGACUGCGGGUUCGAGUCCCGUACGGAACG
Second: GUUCCGUUGGCGUAAUAGUAACGCGUCUUCCUCCUAAGGAGAAGACUGCGGGUUCGAGUCCCGUACAGAACG
The yeast fitness of the first is lower: no more than 0.5 for the first, 0.553 for the second.

Compared with GUUCCGUUGGCGUAAUAGUAACGCGUCUCACUCCUAAGGAGAAGACUGCGGGUUCGAGUCCCGUACGGAACG, GUUCCGUUGGCGUAAUAGUAACGCGUCUCGCUCCUAAGGGGAAGACUGCGGGUUCGAGUACCGUACGGAACG is lower in yeast fitness: 0.71 for the first, 0.678 for the second.

GUUCCGUUGGCGUAAUAGUAACGCGUCUCGCUCCUAAGGAGAAGACUGCGGGUUCGAGUCCCGUACCGAACG and GUUCCGUUGGCGUAAUAGUAACGCGUCUCUCUCCUAAGGUGAAGACUGCGGGUUCGUGUCCCGUACGGAACG cannot be ordered by yeast fitness: no more than 0.5 for the first, no more than 0.5 for the second.

Compared with GUUCCGUUGGCGUAAUAGUAACGCGUCUCCAUCCUAAGGAGAAGACUGCGGGUUCGAGUCCCGUACGGAACG, GUUCCGUUGGCGUAAUAGUAACGCGUCUCCAUUCUAAGGAGAAGACUGCGGGUUCGAGGCCCGUCCGGAACG is lower in yeast fitness: 0.706 for the first, no more than 0.5 for the second.

First: GUUCCGUUGGCGUAAUAGUAACGCGUCUCCAUCCUAAGGAGAAGACUGCGGGUUCGAGUCCCGUACGCAACG
Second: GUUCCGUUGGCGUAAUAGUAACGCGUCUCCGUCCUAAGGAGAAGACUGCGGGUUCGAGUCCCGUACGGAACG
The yeast fitness of the first is lower: no more than 0.5 for the first, 0.85 for the second.

Compared with GUUCCGUUGGCGUAAUAGUAACGCGUCUCCUUCCCAAGGAGAAGACUGCGGGUUCGGGUCCCGUACGGAACG, GUUCCGUUGGCGUAAUAGUAACGCGUCUCCCUACUAAGGAGAAGACUGCGGGUUCGAGUCCCGUACGGAACG is higher in yeast fitness: 0.527 for the first, 0.53 for the second.

Going from GUUCCGUUGGCGUAAUAGUAACGCGUCUCCCUUCUUAGGAGAAGAAUGCGGGUUCGAGUCCCGUACGGAACG to GUUCCGUUGGCGUAAUAGUAACGCGUCUCCCUCGUAAGGAGAAGACUGCGGGUUCGAGUCCCGUACGGAACG, the yeast fitness falls from 0.822 to 0.569.

Going from GUUCCGUUGGCGUAAUAGUAACGCGUCUCCCUCUUAAGGAGAAGACAGCGGGUUCGAGUCCCGUACGCAACG to GUUCCGUUGGCGUAAUAGUAACGCGUCUCCCUCCUAAGGAGAAGAGUGCGGGUCCGAGUCCCGUACGGAACG, the yeast fitness rises from no more than 0.5 to 0.562.

First: GUUCCGUUGGCGUAAUAGUAACGCGUCUCCCUCCUAAGGAGAAGAUUGCGGGUUCGAGUCCCGUCCGGAACG
Second: GUUCCGUUGGCGUAAUAGUAACGCGUCUCCCUCCUAAGGAGAAGAUUGCGGGUUCGAGACCCGUACGGAACG
The yeast fitness of the first is higher: 0.658 for the first, 0.584 for the second.

Compared with GUUCCGUUGGCGUAAUAGUAACGCGUCUCCCUCCUAAGGAGAAGACUGGGGGUUCGAGUCCCGUACGGAACG, GUUCCGUUGGCGUAAUAGUAACGCGUCUCCCUCCUAAGGAGAAGACUGUGGGUUCGAGUCCCGUACGGAACG is higher in yeast fitness: 0.761 for the first, 0.892 for the second.

Compared with GUUCCGUUGGCGUAAUAGUAACGCGUCUCCCUCCUAAGGAGAAGACUGCGGGUUUGAGUCCCGUACGGAACG, GUUCCGUUGGCGUAAUAGUAACGCGUCUCCCUCCUAAGGAGAAGACUGCGGGUUCGAGUUCCGUACGGAACG is lower in yeast fitness: 0.681 for the first, 0.594 for the second.

Compared with GUUCCGUUGGCGUAAUAGUAACGCGUCUCCCUCCUAAGGAGAAGACUGCGGGUUCGAGUCGCGUACGGAACG, GUUCCGUUGGCGUAAUAAUAACGCGUCUCCCUCCUAAGGAGAAGACUGCGGGUUCGAGUCACGUACGGAACG is lower in yeast fitness: 0.573 for the first, no more than 0.5 for the second.

Going from GUUCCGUUGGCGUAAUACUAACGCGUCUCCCUCCUAAGCAGAAGACUGCGGGUUCGAGUCCCGUUCGGAACG to GUUCCGUUGGCGUAAUAGUAACACGUCUCCCUCCUAAGGAGAAGACUGCGGGUUCGAGUCCCGUAAGGAACG, the yeast fitness rises from no more than 0.5 to 0.776.

Compared with GUUCCGUUGGCGUAAUAGUAACGCAUCUCCGUCCUAAGGAGAAGACUGCGGGUUCGAGUCCCGUACGAAACG, GUUCCGUUGGCGUAAUAGUAACGCAUCUCCCUCUUAAGGAGAAGACUGCGGGUUGGAGUCCCGUACGGAACG is higher in yeast fitness: no more than 0.5 for the first, 0.532 for the second.

GUUCCGUUGGCGUAAUAGUAACGCCUCUCCCUCCUAAGGUGAAGACUGCGGGUUCGAGUCCCGUACGGAACG showed a yeast fitness of 0.574.

— the RNAGym collection of RNA variant scans (doi:10.1126/science.aae0568)
